From paper PMC10432884 (Clinical and Translational Science, 2023)
Entries after “also recorded” stand apart in the source; their conditions may differ.

Assays:
healthy subjects [1] = assay: SAD phase blood pressure; type: in vivo, human; details: for Mean SBP, LSMs difference from placebo: over 48 h
rodents = details: treated rodents; cited from earlier work
[2] = Plasma protein binding, equilibrium dialysis; type: in vitro ADME, human; details: assumed from protein binding
Procedure, shortened: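 In vitro equilibrium dialysis of test compound at 1 and 10 μM in human plasma (also mouse, rat, dog and monkey). Mean percentage bound was determined. The free fraction was used to correct CSF/plasma concentration ratios.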

[3] = FI phase pharmacokinetics; type: in vivo, human
Procedure, shortened: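 Open-label, randomized two-period crossover in 14 healthy subjects. Each received a single 10 mg oral tablet fasted, or ~30 min after a high-fat meal (800–1000 kcal). Washout was 21 days. Plasma (K-EDTA) was sampled predose and 15 min–48 h postdose, plus days 7 and 14 (period 1) and days 5 and 9 (period 2), and assayed by validated LC-MS/MS (LLOQ 1.00 ng/mL). Cmax, AUCτ and AUCinf were compared by ANOVA (food, sequence, period fixed; subject-within-sequence random).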

healthy subjects [4] = assay: MAD phase CNS test battery; type: in vivo, human
[5] = MAD phase pharmacokinetics; type: in vivo, human; details: for PTR, GeoMean / PTR, Median: peak-to-trough ratio; for R max, GeoMean / R max, Median: accumulation ratio from C max; for R through, GeoMean / R through, Median: accumulation ratio from C trough; for t 1/2_eff, Median / t 1/2_eff, GeoMean: effective half-life based on accumulation; for AUC / Cmax / concentration at 11 day / concentration at 12 day / concentration at 13 day / concentration at 14 day / Tmax / concentration at 1 day: human, plasma, oral; for AUC: AUC τ; for Cmax: C max; for concentration at 11 day / concentration at 12 day / concentration at 13 day / concentration at 14 day / concentration at 1 day: C trough
Procedure, shortened: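 MAD phase, 2–15 mg q.d. oral for 14 days. Plasma was sampled predose daily and 15 min–48 h on days 1 and 14. Urine was pooled over 24 h on days 1 and 14. One CSF sample was taken 3 h postdose on day 7 (10 mg cohort). All matrices were assayed by validated LC-MS/MS. Derived: Cmax, Tmax, t1/2, AUCτ, Ctrough, peak-to-trough ratio, accumulation ratios, and CSF/plasma ratio corrected for protein binding. Results reported as geometric means (95% CI) and medians.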

[6] = First-in-human trial, all phases: overall pharmacokinetics; type: in vivo
[7] = 2 mg, GeoMean, MAD 2 mg q.d., day 14
[8] = 2 mg, Median, MAD 2 mg q.d., day 14
[9] = 5 mg, GeoMean, MAD 5 mg q.d., day 1
[10] = 5 mg, GeoMean, MAD 5 mg q.d., day 14
[11] = 5 mg, Median, MAD 5 mg q.d., day 1
[12] = 5 mg, Median, MAD 5 mg q.d., day 14
[13] = 10 mg, GeoMean, MAD 10 mg q.d., day 1
[14] = 10 mg, GeoMean, MAD 10 mg q.d., day 14
[15] = 10 mg, Median, MAD 10 mg q.d., day 1
[16] = 10 mg, Median, MAD 10 mg q.d., day 14
[17] = 15 mg, GeoMean, MAD 15 mg q.d., day 1
[18] = 15 mg, GeoMean, MAD 15 mg q.d., day 14
[19] = 15 mg, Median, MAD 15 mg q.d., day 1
[20] = 15 mg, Median, MAD 15 mg q.d., day 14

## Fc1ccccc1Cc1nc(-c2nc(C(F)(F)F)n[nH]2)cn2ccnc12 [zagociguat, 8‐(2‐fluorobenzyl)‐6‐(3‐(trifluoromethyl)‐1H‐1,2,4‐triazol‐5‐yl)imidazo[1,2‐a]pyrazine]
Healthy subjects [1]; SAD 3 mg, 95% CI: −9.8, −0.1, p = 0.047
  Mean SBP, LSMs difference from placebo: −4.9 mmHg
Healthy subjects [1]; SAD 50 mg, 95% CI: −10.0, −0.5, p = 0.032
  Mean SBP, LSMs difference from placebo: −5.2 mmHg
Healthy subjects [1]; SAD all dose groups
  DBP change: no decreases
Healthy subjects [1]; SAD other dose groups (1, 10, 20, 30 mg)
  SBP change: No decreases
rodents
  cGMP concentrations in CSF: increases in cGMP concentrations
[2]
  Free zagociguat concentration in human plasma, of total concentration: 1.11%
[3]; FI 10 mg, high-fat meal vs fasted
  Food effect: no food effects were observed
[3]; FI 10 mg, 95% CI: 0.94, 1.03
  C max LSM ratio fed vs. fasted: 0.99
[3]; FI, 21-day washout, limit of quantification 1.00 ng/mL
  Plasma concentration in predose samples of second treatment period: below the limit of quantification
Healthy subjects [4]
  pEEG and CNS tests, differences between placebo and zagociguat groups: No dose‐dependent or consistent statistically significant differences
[5]; CSF sampling during the MAD phase
  CNS penetration: confirmed by cerebrospinal fluid sampling; also recorded: confirmed by CSF sampling
[5]; MAD
  Dose level from which detectable in urine: 2 mg
[5]; MAD 2 mg q.d., day 1
  C trough, GeoMean: 161.13 ng/mL
  C trough, Median: 157.0 ng/mL
  PTR, GeoMean: 1.62
  PTR, Median: 1.64
[5]; MAD 2 mg q.d., day 14
  PTR, GeoMean: 1.41
  PTR, Median: 1.40
[5]; MAD 2 mg q.d.
  R max, GeoMean: 3.38
  R max, Median: 3.32
  R through, GeoMean: 3.87
  R through, Median: 4.06
  t 1/2_eff, Median: 54.46 h
[5]; MAD 5 mg q.d., day 1
  PTR, GeoMean: 1.55
  PTR, Median: 1.50
[5]; MAD 5 mg q.d., day 14
  PTR, GeoMean: 1.35
  PTR, Median: 1.34
[5]; MAD 5 mg q.d.
  R max, GeoMean: 3.45
  R max, Median: 3.56
  R through, GeoMean: 3.98
  R through, Median: 3.79
  t 1/2_eff, GeoMean: 54.60 h
  t 1/2_eff, Median: 56.63 h
[5]; MAD 10 mg q.d., day 1
  PTR, Median: 1.36
[5]; MAD 10 mg q.d., day 14
  PTR, GeoMean: 1.37
  PTR, Median: 1.37
[5]; MAD 10 mg q.d.
  R max, GeoMean: 3.60
  R max, Median: 3.68
  R through, GeoMean: 3.79
  R through, Median: 3.56
  t 1/2_eff, GeoMean: 54.29 h
  t 1/2_eff, Median: 54.53 h
[5]; MAD 15 mg q.d., day 1
  C trough, GeoMean: 1173.20 ng/mL
  C trough, Median: 1165 ng/mL
  PTR, GeoMean: 1.38
  PTR, Median: 1.37
[5]; MAD 15 mg q.d., day 11
  C trough, GeoMean: 4149.25 ng/mL
  C trough, Median: 4140 ng/mL
[5]; MAD 15 mg q.d., day 12
  C trough, GeoMean: 4246.79 ng/mL
  C trough, Median: 4140 ng/mL
[5]; MAD 15 mg q.d., day 13
  C trough, GeoMean: 4157.21 ng/mL
  C trough, Median: 4160 ng/mL
[5]; MAD 15 mg q.d., day 14
  C trough, GeoMean: 4377.90 ng/mL
  C trough, Median: 4275 ng/mL
  PTR, GeoMean: 1.35
  PTR, Median: 1.33
[5]; MAD 15 mg q.d.
  R max, GeoMean: 3.61
  R max, Median: 3.54
  R through, GeoMean: 3.73
  R through, Median: 3.81
  t 1/2_eff, GeoMean: 52.80 h
  t 1/2_eff, Median: 51.81 h
[5]; MAD day 1 and day 14 (Table S6)
  Dose linearity analysis using AUC τ and C max: indicated dose proportionality
[5]; MAD, all doses administered, Helmert contrasts of trough concentrations
  Day on which steady-state was attained: 11 days
[5]; both, 2 mg, GeoMean, MAD 2 mg q.d., day 1
  AUC: 4500 ng·h/mL
[5]; both, 2 mg, GeoMean, MAD 2 mg q.d., day 14
  AUC: 16900 ng·h/mL
[5]; both, 2 mg, Median, MAD 2 mg q.d., day 1
  AUC: 4520 ng·h/mL
[5]; both, 2 mg, Median, MAD 2 mg q.d., day 14
  AUC: 17000 ng·h/mL
[5]; 2 mg, GeoMean, MAD 2 mg q.d., day 1
  Cmax: 260 ng/mL
[5]; [7]
  Cmax: 880 ng/mL
  concentration at 14 day: 624 ng/mL
[5]; 2 mg, Median, MAD 2 mg q.d., day 1
  Cmax: 268 ng/mL
[5]; [8]
  Cmax: 888 ng/mL
  concentration at 14 day: 632 ng/mL
[5]; 2 mg, GeoMean, MAD 2 mg q.d., day 11
  concentration at 11 day: 587 ng/mL
[5]; 2 mg, GeoMean, MAD 2 mg q.d., day 12
  concentration at 12 day: 593 ng/mL
[5]; 2 mg, GeoMean, MAD 2 mg q.d., day 13
  concentration at 13 day: 616 ng/mL
[5]; 2 mg, Median, MAD 2 mg q.d., day 11
  concentration at 11 day: 579 ng/mL
[5]; 2 mg, Median, MAD 2 mg q.d., day 12
  concentration at 12 day: 584 ng/mL
[5]; 2 mg, Median, MAD 2 mg q.d., day 13
  concentration at 13 day: 610 ng/mL
[5]; 2 mg, T max, Median, MAD 2 mg q.d., day 1
  Tmax: 1 h
[5]; 2 mg, T max, Median, MAD 2 mg q.d., day 14
  Tmax: 1 h
[5]; [9]
  AUC: 11000 ng·h/mL
  Cmax: 602 ng/mL
  concentration at 1 day: 389 ng/mL
[5]; [10]
  AUC: 42100 ng·h/mL
  Cmax: 2080 ng/mL
  concentration at 14 day: 1540 ng/mL
[5]; [11]
  AUC: 11500 ng·h/mL
  Cmax: 597 ng/mL
  concentration at 1 day: 410 ng/mL
[5]; [12]
  AUC: 43900 ng·h/mL
  Cmax: 2230 ng/mL
  concentration at 14 day: 1640 ng/mL
[5]; 5 mg, GeoMean, MAD 5 mg q.d., day 11
  concentration at 11 day: 1480 ng/mL
[5]; 5 mg, GeoMean, MAD 5 mg q.d., day 12
  concentration at 12 day: 1500 ng/mL
[5]; 5 mg, GeoMean, MAD 5 mg q.d., day 13
  concentration at 13 day: 1510 ng/mL
[5]; 5 mg, Median, MAD 5 mg q.d., day 11
  concentration at 11 day: 1540 ng/mL
[5]; 5 mg, Median, MAD 5 mg q.d., day 12
  concentration at 12 day: 1580 ng/mL
[5]; 5 mg, Median, MAD 5 mg q.d., day 13
  concentration at 13 day: 1580 ng/mL
[5]; 5 mg, T max, Median, MAD 5 mg q.d., day 1
  Tmax: 2 h
[5]; 5 mg, T max, Median, MAD 5 mg q.d., day 14
  Tmax: 3 h
[5]; [13]
  AUC: 20100 ng·h/mL
  Cmax: 1070 ng/mL
  concentration at 1 day: 751 ng/mL
[5]; [14]
  AUC: 76800 ng·h/mL
  Cmax: 3910 ng/mL
  concentration at 14 day: 2850 ng/mL
[5]; [15]
  AUC: 21500 ng·h/mL
  Cmax: 1140 ng/mL
  concentration at 1 day: 750 ng/mL
[5]; [16]
  AUC: 82100 ng·h/mL
  Cmax: 4050 ng/mL
  concentration at 14 day: 2820 ng/mL
[5]; 10 mg, GeoMean, MAD 10 mg q.d., day 11
  concentration at 11 day: 2760 ng/mL
[5]; 10 mg, GeoMean, MAD 10 mg q.d., day 12
  concentration at 12 day: 2910 ng/mL
[5]; 10 mg, GeoMean, MAD 10 mg q.d., day 13
  concentration at 13 day: 2840 ng/mL
[5]; 10 mg, Median, MAD 10 mg q.d., day 11
  concentration at 11 day: 3090 ng/mL
[5]; 10 mg, Median, MAD 10 mg q.d., day 12
  concentration at 12 day: 3240 ng/mL
[5]; 10 mg, Median, MAD 10 mg q.d., day 13
  concentration at 13 day: 3190 ng/mL
[5]; 10 mg, T max, Median, MAD 10 mg q.d., day 1
  Tmax: 3 h
[5]; 10 mg, T max, Median, MAD 10 mg q.d., day 14
  Tmax: 2.2 h
[5]; [17]
  AUC: 31300 ng·h/mL
  Cmax: 1620 ng/mL
[5]; [18]
  AUC: 116000 ng·h/mL
  Cmax: 5850 ng/mL
[5]; [19]
  AUC: 30100 ng·h/mL
  Cmax: 1530 ng/mL
[5]; [20]
  AUC: 112000 ng·h/mL
  Cmax: 5800 ng/mL
[5]; 15 mg, T max, Median, MAD 15 mg q.d., day 1
  Tmax: 3 h
[5]; 15 mg, T max, Median, MAD 15 mg q.d., day 14
  Tmax: 3.5 h
[5]; Median observed T max, range, MAD all doses, days 1 and 14
  Tmax: 1 to 3.5 h
[5]; treatment period of 14 days
  Drug accumulation: moderate drug accumulation
[6]; human, plasma, oral
  half-life: 52.8 to 67.1 h
[6]; single and multiple escalating doses
  Exposure vs dose: increased in a dose‐proportional manner
